Sampled rows, rich in hits. Any-hit rate of the full collection: about 3.7%.
MC4R barr agon: activates human MC4R beta-arrestin recruitment; P32245; U2OS MC4R beta-arrestin complementation, luminescence; percent of melanotan II response, DMSO zero; activation, % at 8.9 µM; actives 0.98% (n = 360,000); AID 540308;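 active = activation above a per-plate cutoff, the mean activation of sample wells on that plate plus 3 SD, cut at about 8% in these data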
Target sequence (P32245 whole entry, looked up): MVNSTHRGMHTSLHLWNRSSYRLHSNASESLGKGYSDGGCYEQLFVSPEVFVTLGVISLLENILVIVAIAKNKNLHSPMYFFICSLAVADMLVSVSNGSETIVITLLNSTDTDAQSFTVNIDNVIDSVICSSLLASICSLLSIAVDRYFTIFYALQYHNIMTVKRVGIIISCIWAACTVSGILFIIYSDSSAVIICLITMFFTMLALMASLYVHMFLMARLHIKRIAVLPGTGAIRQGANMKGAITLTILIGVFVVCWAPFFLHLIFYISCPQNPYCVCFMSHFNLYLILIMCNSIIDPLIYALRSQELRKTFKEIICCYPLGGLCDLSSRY
Myeloid diff 2: myeloid differentiation induction; ER-HoxA9 myeloid progenitors, lysozyme-GFP differentiation, flow cytometry; calls only at 10 µM; actives 1% (n = 360,000); AID 624256;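 active = normalized GFP-positive differentiation at or above the plate's own cutoff, the solvent-only control mean plus 3 SD; inconclusive = no clear call, values can overlap the other calls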;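 also: cells exposed to compound for four days before flow analysis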
EBI2 antag: blocks human EBI2 receptor beta-arrestin signaling; inhibition, % at 5 µM; actives 0.81% (n = 360,000); EBI2 beta-arrestin recruitment, luminescence, 7a,25-OHC stimulated; P32249; AID 651636; in the data active = inhibition above about 38%;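 also: enzyme fragment complementation signal reports receptor beta-arrestin coupling in cells; 0% = agonist plus DMSO wells and 100% = wells without agonist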
Target sequence (P32249 whole entry, looked up, the tested form may be a part): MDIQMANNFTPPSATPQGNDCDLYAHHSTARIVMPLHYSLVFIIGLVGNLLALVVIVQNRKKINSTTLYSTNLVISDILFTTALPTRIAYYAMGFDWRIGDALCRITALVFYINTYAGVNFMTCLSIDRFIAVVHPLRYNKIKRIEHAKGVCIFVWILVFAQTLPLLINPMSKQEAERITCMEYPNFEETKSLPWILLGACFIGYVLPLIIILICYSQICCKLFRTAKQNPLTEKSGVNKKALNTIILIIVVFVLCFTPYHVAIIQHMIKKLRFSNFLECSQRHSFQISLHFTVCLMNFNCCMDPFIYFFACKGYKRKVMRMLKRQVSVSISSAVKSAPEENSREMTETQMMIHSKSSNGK
MC4R antagonist: blocks human MC4R cAMP signaling; P32245; MC4R-expressing cells, MTII-stimulated cAMP, LANCE TR-FRET; inhibition, % at 6.5 µM; actives 0.48% (n = 360,000);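 active = inhibition above its plate's cutoff, the mean of tested wells on that plate plus 3 SD, cut at about 29% in these data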;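 also: 0% = Melanotan II alone and 100% = Melanotan II plus saturating MCL0020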
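Assay system: human MC4R-expressing U2OS cells; reagent: Melanotan II stimulation of cells; dosing: 6.5 µM single dose; timing: compound 30 min, challenge 1 h, detection 1 h; signal: TR-FRET cAMP assay; replicates: one well per compound, no replicates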
Granule exo inh: lytic granule exocytosis inhibition; TALL-104 LAMP-1 surface exposure, flow cytometry; cells stimulated with thapsigargin and PMA; inhibition, % at 10 µM; actives 0.66% (n = 360,000);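 active = inhibition above about 55%, limit read from the data; inconclusive = no clear call, values can overlap the other calls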
EBI2 conf: EBI2 (human) antagonism, single concentration confirmation; shares compounds with EBI2 antag; EBI2 beta-arrestin luminescence, 7a,25-OHC antagonism; inhibition, % at 5 µM; actives 29% (n = 2,400);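 active = inhibition of at least 50%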
EBI2 agonist: counter-screen for EBI2 antagonists: EBI2 agonist activity; shares compounds with EBI2 antag; EBI2-expressing cells, agonist mode, luminescence, 60 min; 0% vehicle, 100% 7α,25-dihydroxycholesterol control; activation, % at 5 µM; 2,400 tested, under 10 active; AID 652000;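 active = activation of at least 50%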
bGal counter: inhibits E. coli beta-galactosidase, counter-screen for EBI2 antagonists; shares compounds with EBI2 antag; purified beta-galactosidase, luminescent Galacton Star, 15 min; inhibition, % at 5 µM; actives 1% (n = 2,400); AID 652176;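 active = replicate-average signal at least 3 plate SD below neutral wells, shown as high inhibition, flagging enzyme-inhibiting false positives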;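 also: 0% = DMSO wells with enzyme and 100% = wells lacking enzyme; higher means stronger loss of beta-gal luminescence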
The depositor's hits bear a star; i = inactive; ? = inconclusive; / = no result given.

SMILES	MC4R barr agon	Myeloid diff 2	EBI2 antag	MC4R antagonist	Granule exo inh	EBI2 conf	EBI2 agonist	bGal counter
O=C(NNC(=O)c1cc(-c2ccncc2)nc2ccccc12)c1ccccc1O	-0.5	i	-2.7	1.0	10.2	/	/	/
O=C(/C=C/C=C/c1ccc2c(c1)OCO2)N1CCCCC1	-2.4	i	6.9	4.1	1.9	/	/	/
O=C(COc1ccc(Br)cc1)N1CCC(c2ccccc2)C1 (stereo not given)	0.2	i	87.2*	-2.2	-3.6	84.2*	-1.3	5.3
Cc1ccc(OCC(=O)NCc2cccs2)c([N+](=O)[O-])n1	-2.0	i	-3.2	-5.3	7.6	/	/	/
O=C(/C=C/c1ccc(Br)cc1)NC1CCCCCC1	2.0	i	64.5*	4.9	-0.6	60.7*	-0.6	9.4
COc1ccc(CC(N)c2csc(Nc3cccc(OC)n3)n2)cc1 (stereo not given)	1.6	i	3.3	-11.6	-6.3	/	/	/
COc1ccc(C2C(C#N)=C(C)NC3=C2C(=O)c2ccccc23)cc1 (stereo not given)	1.1	i	3.4	13.2	-1.5	/	/	/
CNC(=O)c1sc(SC)cc1-c1ccc(Cl)cc1	-1.3	i	50.3*	0.5	1.3	37.4	1.5	5.3
COc1ccc(-c2csc(N(CC(C)C)C(=O)c3ccco3)n2)cc1	0.7	i	44.4*	0.5	-8.2	30.7	-1.2	-13.0
CCOC(=O)N1CCN(C(=O)/C=C/c2ccc(OC)cc2)CC1	-0.7	i	89.6*	6.7	-5.4	74.8*	-1.5	-11.2
Cc1onc(-c2ccccc2Cl)c1C(=O)N1C=CC(C(F)(F)F)=NCC1	-0.2	i	-7.9	-0.1	0.9	/	/	/
COc1cc(-c2nnc(COc3ccc4cc(Br)ccc4c3)o2)cc(OC)c1OC	7.2	i	55.5*	-0.5	-1.5	14.2	1.0	0.9
CCOc1ccc(NC(=S)Nc2cccc3ccccc23)cc1	-2.3	i	56.1*	-5.3	12.2	28.9	-1.7	-5.3
CC1(C)Cc2c(cnn2-c2cccc(F)c2)C(NC(=O)CCc2cnccn2)C1 (stereo not given)	-0.5	i	-7.6	-1.6	-3.5	/	/	/
O=C(c1ccccc1)N1CCN(CC(O)COc2ccc(Br)cc2)CC1 (stereo not given)	-0.1	i	71.0*	11.5	2.5	44.1	-0.8	-12.3
O=C1CC2(CCN(C(=O)COc3ccccc3)CC2)Oc2ccccc21	-3.8	i	45.6*	-2.2	6.4	19.8	1.5	3.7
O=c1c2c3nc4ccccc4nc3n(Cc3ccccc3)c2ncn1Cc1ccco1	-3.1	i	50.9*	15.8	93.3*	-1.5	-1.0	-12.9
COc1ccc(NC(=O)C2(C)Cc3c(-c4cccc(C(N)=O)c4)ccnc3O2)cc1 (stereo not given)	-2.2	/	-15.0	-22.8	1.9	/	/	/
N#Cc1nc(COc2ccc(Br)cc2)oc1N1CCN(Cc2ccccc2)CC1	3.0	i	43.1*	-3.8	4.5	15.0	-1.1	-7.0
NCCCNc1ccc([N+](=O)[O-])cc1C(F)(F)F	-0.3	i	-6.6	0.6	-4.5	/	/	/
Cc1c(C(=O)N2CCN(C(c3ccccc3)c3ccccc3)CC2)oc2ccccc12	-4.0	i	87.3*	2.4	3.0	40.3	-0.7	-5.0
N#Cc1nc(COc2ccc(F)cc2)oc1N1CCC(Cc2ccccc2)CC1	3.2	i	60.1*	-4.9	13.6	14.3	-0.1	0.3
COc1ccc(Cn2c3ccc(OC)cc3c3nc4ccccc4nc32)cc1	-2.2	i	52.9*	-1.1	-1.4	21.5	-0.6	-14.0
O=C(c1cc(=O)c2ccccc2o1)N1CCN(c2cccc(Cl)c2)CC1	-0.6	i	51.5*	8.7	13.3	41.8	0.7	6.5
COc1ccccc1NC(=O)C/C(C)=N/NC(=O)COc1c(Br)cc(Br)cc1OC	-1.1	i	-5.1	1.7	0.9	/	/	/
SMILES	MC4R barr agon	Myeloid diff 2	EBI2 antag	MC4R antagonist	Granule exo inh	EBI2 conf	EBI2 agonist	bGal counter
O=C(O)CCCCCN1C(=O)/C(=C/c2ccncc2)SC1=S	-0.9	i	-7.5	-1.3	-2.4	/	/	/
CC1(C)Cc2cccc(OCC(=O)OCC(=O)NCc3ccccc3)c2O1	-0.7	i	8.3	0.0	-2.8	/	/	/
Cc1cc(F)ccc1S(=O)(=O)Nc1ccccc1C(=O)NC1CCN(Cc2ccccc2)CC1	-1.1	i	-3.3	-4.8	-0.1	/	/	/
CCCCc1nc2cc(C(=O)NCCc3c(C)n[nH]c3C)ccc2o1	0.7	i	-2.5	15.6	13.4	/	/	/
CCC(C)CCN1C(Nc2ccccc2)=NC[C@@H]1C (stereo not given in full)	-1.2	i	-2.7	2.6	-7.5	/	/	/
O=C(/C=C/c1ccccc1Cl)N1CCN(c2ncccn2)CC1	-2.2	i	60.0*	0.1	-2.7	38.9	-0.9	-20.1
CN(C)CCNC(=O)C1CCN(S(=O)(=O)c2ccc3ccccc3c2)CC1	-1.7	i	-4.7	1.4	15.5	/	/	/
CCCCn1c(N)c(N(CC(C)C)C(=O)c2c(CC)noc2C)c(=O)[nH]c1=O	2.9	i	-7.0	8.9	3.6	/	/	/
O=C(Nc1ccccc1)c1ccc(CN2CCC(Cc3ccccc3)CC2)cc1	-0.8	i	64.7*	2.1	3.9	31.8	-0.6	5.7
COc1ccc2c(c1)c1nc3ccccc3nc1n2Cc1ccc(OC(C)C)c(OC)c1	-1.7	i	25.8	7.5	-2.4	/	/	/
O=C(NCCOc1ccc(Cl)cc1)c1cccc(S(=O)(=O)N2CCCC2)c1	2.8	i	55.9*	1.7	6.3	47.3	-1.2	-9.9
COc1ccc(C(=O)Nc2ccc3ccccc3c2)cc1	3.3	i	55.2*	-3.4	-9.4	38.3	-0.5	-5.9
CCOc1cc(/C=N/NC(=O)c2nnn(-c3nonc3N)c2C)ccc1OCc1cccc(F)c1	1.4	i	41.9*	7.7	-2.6	42.8	0.0	9.3

Screening data as filed in PubChem BioAssay.
